According to ChEMBL document CHEMBL1146374, “Clubbed triazoles: a novel approach to antitubercular drugs” (Eur J Med Chem, 2007):

Tests used:
Pseudomonas aeruginosa = assay: Antibacterial activity against Pseudomonas aeruginosa at 50 to 100 uM after 24 hrs by well diffusion method; assay type: functional
How it was run: (§1)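 Agar well diffusion: nutrient agar plates with 10 mm wells cut by sterile cork borer; 24-h subcultured bacteria swabbed onto the plates from nutrient broth. Compounds were dissolved in chloroform and added to wells at […]. Gentamycin served as the standard antibiotic.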

Escherichia coli = assay: Antibacterial activity against Escherichia coli at 50 to 100 uM after 24 hrs by well diffusion method; assay type: functional; how it was run: as §1
Staphylococcus aureus = assay: Antibacterial activity against Staphylococcus aureus at 50 to 100 uM after 24 hrs by well diffusion method; assay type: functional; how it was run: as §1
Salmonella typhi = assay: Antibacterial activity against Salmonella typhi at 50 to 100 uM after 24 hrs by well diffusion method; assay type: functional, Salmonella enterica subsp. enterica serovar Typhi
How it was run: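 Agar well diffusion on nutrient agar plates; wells cut with a 10 mm sterile cork borer. Plates swabbed with 24-h subcultured bacteria from nutrient broth. Compounds dissolved in chloroform and added to wells at a range of concentrations. Gentamycin was the standard.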

[1] = Cytotoxicity against Vero-C1008 cells at 6.25 to 50 ug/ml; assay type: cell-based; conditions: chlorocebus sabaeus
How it was run: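 Vero-C-1008 cells were exposed to compounds at several concentrations across 6.25–50 µg/ml. Cytotoxicity was read out by neutral red uptake.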

[2] = tested on: Mycobacterium tuberculosis; assay: Antituberculosis activity against Mycobacterium tuberculosis H37Rv by Microplate Alamar Blue Assay; assay type: functional
How it was run: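 MIC against M. tuberculosis H37Rv (ATCC 27294) in BACTEC 12B medium by broth microdilution (MABA). Primary actives were retested at lower concentrations. MIC is the lowest concentration giving a […] fluorescence reduction versus controls. Fluorescent compounds were run in the BACTEC 460 radiometric system. Rifampin was the reference.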

Row | Compound | zone of inhibition (Pseudomonas aeruginosa) [mm] | zone of inhibition (Escherichia coli) [mm] | zone of inhibition (Staphylococcus aureus) [mm] | Inhibition (Salmonella typhi) [%] | Activity [1] | MIC [2] [µg/mL] | inhibition (Pseudomonas aeruginosa) [%] | inhibition (Escherichia coli) [%] | inhibition (Staphylococcus aureus) [%] | inhibition (Salmonella typhi; Salmonella enterica subsp. enterica serovar Typhi) [%]
1 | O=C(Nc1nc(Cc2nnc(SCSc3nnc(Cc4csc(NC(=O)c5ccccc5)n4)n3NC(=O)c3ccccc3)n2NC(=O)c2ccccc2)cs1)c1ccccc1 | 24 | 16 | 11 | 12 | Non-toxic | < 6.25 |  |  |  | 
2 | Nn1c(S)nnc1CSc1nnc(Cc2csc(NC(=O)c3ccccc3)n2)n1NC(=O)c1ccccc1 | 18 | 18 | 12 | 14 | Non-toxic | < 6.25 |  |  |  | 
3 | CC(=O)NNC(=O)CSc1nnc(Cc2csc(NCCC(=O)O)n2)n1NC(=O)c1ccccc1 |  |  |  |  | Non-toxic | < 6.25 |  |  |  | 
4 | COC(=O)CSc1nnc(Cc2csc(NC(C)=O)n2)n1NC(=O)c1ccccc1 | 11 | 24 | 22 | 24 | Non-toxic | < 6.25 |  |  |  | 
5 | O=C(CCl)Nc1nc(Cc2nnc(S)n2NC(=O)c2ccccc2)cs1 | 20 | 18 | 20 | 14 | Non-toxic | < 6.25 |  |  |  | 
6 | COC(=O)CSc1nnc(Cc2csc(NC(=O)CCl)n2)n1NC(=O)c1ccccc1 | 22 | 20 | 24 | 18 | Non-toxic | < 6.25 |  |  |  | 
7 | O=C(CSc1nnc(Cc2csc(NC(=O)CCl)n2)n1NC(=O)c1ccccc1)NNC(=O)c1ccccc1 |  |  |  |  | Non-toxic | < 6.25 |  |  |  | 
8 | CC(=O)NNC(=O)CSc1nnc(Cc2csc(NC(=O)CCl)n2)n1NC(=O)c1ccccc1 | 10 | 14 | 24 | 14 | Non-toxic | < 6.25 |  |  |  | 
9 | O=C(O)CCNc1nc(Cc2nnc(SCC(=O)NNC(=O)c3ccccc3)n2NC(=O)c2ccccc2)cs1 |  |  |  |  | Non-toxic | < 6.25 |  |  |  | 
10 | Nn1c(S)nnc1CSc1nnc(Cc2csc(NC(=O)CCl)n2)n1NC(=O)c1ccccc1 | 10 | 10 | 12 | 14 | Non-toxic | < 6.25 |  |  |  | 
11 | CC(=O)Nc1nc(Cc2nnc(SCc3nnc(S)n3N)n2NC(=O)c2ccccc2)cs1 | 16 | 12 | 14 | 18 | Non-toxic | < 6.25 |  |  |  | 
12 | COC(=O)CSc1nnc(Cc2csc(NC(=O)c3ccccc3)n2)n1NC(=O)c1ccccc1 | 22 | 20 | 22 | 20 | Non-toxic | < 6.25 |  |  |  | 
13 | GENTAMICIN |  |  |  |  |  |  | 35 | 31 | 34 | 30
14 | CC(=O)Nc1nc(Cc2nnc(S)n2NC(=O)c2ccccc2)cs1 | 16 | 20 | 16 | 16 | Non-toxic | < 6.25 |  |  |  | 
15 | COC(=O)CSc1nnc(Cc2csc(NCCC(=O)O)n2)n1NC(=O)c1ccccc1 | 18 | 12 | 16 | 12 | Non-toxic | < 6.25 |  |  |  | 
16 | N#CCSc1nnc(Cc2csc(NC(=O)CCl)n2)n1NC(=O)c1ccccc1 | 16 | 10 | 20 | 10 | Non-toxic | < 6.25 |  |  |  | 

Row | Compound | zone of inhibition (Pseudomonas aeruginosa) [mm] | zone of inhibition (Escherichia coli) [mm] | zone of inhibition (Staphylococcus aureus) [mm] | Inhibition (Salmonella typhi) [%] | Activity [1] | MIC [2] [µg/mL] | inhibition (Pseudomonas aeruginosa) [%] | inhibition (Escherichia coli) [%] | inhibition (Staphylococcus aureus) [%] | inhibition (Salmonella typhi; Salmonella enterica subsp. enterica serovar Typhi) [%]
17 | O=C(Nc1nc(Cc2nnc(S)n2NC(=O)c2ccccc2)cs1)c1ccccc1 | 10 | 10 | 16 | 18 | Non-toxic | < 6.25 |  |  |  | 
18 | CC(=O)NNC(=O)CSc1nnc(Cc2csc(NC(C)=O)n2)n1NC(=O)c1ccccc1 | 18 | 10 | 21 | 18 | Non-toxic | < 6.25 |  |  |  | 
19 | O=C(CSc1nnc(Cc2csc(NC(=O)c3ccccc3)n2)n1NC(=O)c1ccccc1)NNC(=O)c1ccccc1 |  |  |  |  | Non-toxic | < 6.25 |  |  |  | 
20 | O=C(CCl)Nc1nc(Cc2nnc(SCSc3nnc(Cc4csc(NC(=O)CCl)n4)n3NC(=O)c3ccccc3)n2NC(=O)c2ccccc2)cs1 | 22 | 20 | 22 | 16 | Non-toxic | < 6.25 |  |  |  | 
21 | O=C(O)CCNc1nc(Cc2nnc(SCC(=O)NNC(=O)CCl)n2NC(=O)c2ccccc2)cs1 |  |  |  |  | Non-toxic | < 6.25 |  |  |  | 
22 | CC(=O)Nc1nc(Cc2nnc(SCC(=O)NNC(=O)CCl)n2NC(=O)c2ccccc2)cs1 |  |  |  |  | Non-toxic | < 6.25 |  |  |  | 
23 | Nn1c(S)nnc1Cc1csc(NC(=O)CCl)n1 | 17 | 14 | 18 | 12 | Non-toxic | < 6.25 |  |  |  | 
24 | Nn1c(S)nnc1CSc1nnc(Cc2csc(NCCC(=O)O)n2)n1NC(=O)c1ccccc1 | 11 | 18 | 14 | 12 | Non-toxic | < 6.25 |  |  |  | 
25 | O=C(O)CCNc1nc(Cc2nnc(SCSc3nnc(Cc4csc(NCCC(=O)O)n4)n3NC(=O)c3ccccc3)n2NC(=O)c2ccccc2)cs1 | 16 | 10 | 18 | 12 | Non-toxic | < 6.25 |  |  |  | 
26 | O=C(CCl)NNC(=O)CSc1nnc(Cc2csc(NC(=O)c3ccccc3)n2)n1NC(=O)c1ccccc1 |  |  |  |  | Non-toxic | < 6.25 |  |  |  | 
27 | CC(=O)Nc1nc(Cc2nnc(SCSc3nnc(Cc4csc(NC(C)=O)n4)n3NC(=O)c3ccccc3)n2NC(=O)c2ccccc2)cs1 | 16 | 12 | 16 | 12 | Non-toxic | < 6.25 |  |  |  | 
28 | Nn1c(S)nnc1Cc1csc(NCCC(=O)O)n1 | 22 | 20 | 25 | 16 | Non-toxic | < 6.25 |  |  |  | 
29 | O=C(CCl)NNC(=O)CSc1nnc(Cc2csc(NC(=O)CCl)n2)n1NC(=O)c1ccccc1 |  |  |  |  | Non-toxic | < 6.25 |  |  |  | 
30 | O=C(O)CCNc1nc(Cc2nnc(S)n2NC(=O)c2ccccc2)cs1 | 17 | 15 | 11 | 22 | Non-toxic | < 6.25 |  |  |  | 
31 | CC(=O)NNC(=O)CSc1nnc(Cc2csc(NC(=O)c3ccccc3)n2)n1NC(=O)c1ccccc1 |  |  |  |  | Non-toxic | < 6.25 |  |  |  | 
32 | CC(=O)Nc1nc(Cc2nnc(SCC(=O)NNC(=O)c3ccccc3)n2NC(=O)c2ccccc2)cs1 |  |  |  |  | Non-toxic | < 6.25 |  |  |  | 
